The values below come from ChEMBL document CHEMBL3526151, “Reversible disulfide formation of the glutamate carboxypeptidase II inhibitor E2072 results in prolonged systemic exposures in vivo” (Drug Metab Dispos, 2012).

Structures are written as SMILES.

The nature of series [1]: Tmax in Sprague-Dawley rat at 10 mg/kg, po administered via gavage measured under fed conditions by LC-MS/MS analysis. It is filed as ADME, organism-based. Also on record: dose 10 mg/kg, route oral. Conditions: in vivo. A digest of the protocol:
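Nonfasted male Sprague-Dawley rats gavaged once at 10 mg/kg in 50 mM HEPES-buffered saline pH 7.4. Blood into heparin/NEM tubes at 0, 0.25, 0.5, 1, 2, 4, 6, 8 and 24 h. Plasma analysed by LC-MS/MS; Tmax taken as the observed value.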

Series [2] can be described thus: AUC(0 to infinity) in Sprague-Dawley rat at 10 mg/kg, iv by LC-MS/MS analysis. Conditions: plasma. Type of series: ADME, organism-based. Also on record: time infinity, dose 10 mg/kg, route intravenous. The essentials:
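Male Sprague-Dawley rats dosed intravenously at 10 mg/kg (n = 6). Blood sampling extended to 7 days into heparin tubes containing NEM. Plasma assayed for parent and homodisulfide by LC-MS/MS, calibration range 1–5000 ng/ml. Noncompartmental analysis, t1/2 = 0.693/λz. Mean ± S.D.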

The nature of series [3]: Volume of distribution in Sprague-Dawley rat at 10 mg/kg, iv by LC-MS/MS analysis. Conditions: in vivo. Type of series: ADME, organism-based. More on the design: dose 10 mg/kg, route intravenous.
Series [4] deals with Rattus norvegicus. Briefly: Elimination half life in Sprague-Dawley rat at 10 mg/kg, iv by LC-MS/MS analysis. It is filed as ADME, organism-based. Also on record: dose 10 mg/kg, route intravenous. Conditions: in vivo. The essentials: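 Male Sprague-Dawley rats received a single IV dose of either 10 mg/kg parent drug (n = 6) or 5 mg/kg homodisulfide (n = 5), in 50 mM HEPES-buffered saline, pH 7.4. Blood was collected into NEM-containing heparinized tubes for up to 7 days. Parent drug and homodisulfide in plasma were quantified by LC-MS/MS. Terminal t1/2β was calculated as 0.693/λz.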

A short description of series [5]: Cmax in Sprague-Dawley rat liver at 10 mg/kg, po administered as single dose measured per gm of tissue by LC-MS/MS analysis. Also on record: dose 10 mg/kg, route oral. Type of series: ADME, organism-based. A digest of the protocol:
(§1)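 Male Sprague-Dawley rats were dosed orally with 10 mg/kg/day, either once or daily for 5 days; n = 4 per group. Blood was taken by cardiac puncture and liver, kidney, brain and sciatic nerve were collected at 0–8 h post-dose. Tissues were homogenized in PBS containing NEM at equal volume per gram. NEM-derivatized analyte was extracted with methanol and quantified by LC-MS/MS (1–5000 ng/ml). Cmax is the observed value.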

A short description of series [6]: Cmax in Sprague-Dawley rat brain at 10 mg/kg, po administered as single dose measured per gm of tissue by LC-MS/MS analysis. Also on record: dose 10 mg/kg, route oral. It is filed as ADME, organism-based. The essentials:
as §1

A short description of series [7]: Cmax in Sprague-Dawley rat sciatic nerve at 10 mg/kg, po administered as single dose measured per gm of tissue by LC-MS/MS analysis. It is filed as ADME, organism-based. More on the design: dose 10 mg/kg, route oral. The essentials: as §1
A short description of series [8]: Cmax in Sprague-Dawley rat plasma at 10 mg/kg/day, po administered for 5 days by LC-MS/MS analysis. It is filed as ADME, organism-based. More on the design: dose 10 mg/kg/day, route oral. The essentials:
as §1

Series [9] concerns Rattus norvegicus. Briefly: Analgesic activity in Sprague-Dawley rat chronic constriction injury model assessed as change in paw withdrawal latency at 10 mg/kg/day, po measured 11 days after drug treatment cessation (reference value: -2.77 +/-0.3 s). Type of series: functional.
Series [10] in a line: Phase 1 metabolic stability in monkey liver microsomes assessed as compound remaining at 10 uM measured for 1 hr by LC-MS/MS analysis. Type of series: ADME, Macaca mulatta. Conditions: rhesus monkey, read-out: Stability. A digest of the protocol:
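Liver microsomes (0.5 mg/ml) were incubated with 10 µM compound (final) in 100 mM potassium phosphate, pH 7.4. An NADPH-regenerating system was present: 1.3 mM NADPH, 3.3 mM glucose 6-phosphate, 3.3 mM MgCl2, 0.4 U/ml G6PDH and 50 µM sodium citrate. Runs were in duplicate, with samples taken up to 1 h and quenched with acetonitrile containing internal standard. Loss of compound was followed by LC-MS/MS.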

Series [11] is described as follows: Phase 2 metabolic stability in mouse liver microsomes assessed as compound remaining at 10 uM measured for 1 hr by LC-MS/MS analysis. Type of series: ADME. Conditions: read-out: Stability. A digest of the protocol: (§2)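 Glucuronidation in liver microsomes of the named species, 0.5 mg/ml protein, compound at 10 μM final, in 50 mM Tris-HCl pH 7.5 with 8 mM MgCl2 and 25 μg/ml alamethicin. Preincubated at 37°C, then started with 2 mM UDPGA (final); cofactor-free controls run alongside. Duplicate reactions, sampled up to 1 h, quenched with cold acetonitrile plus internal standard; disappearance followed by LC-MS/MS.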

Series [12] can be described thus: Phase 2 metabolic stability in mouse liver microsomes assessed as compound remaining at 10 uM measured for 1 hr by LC-MS/MS analysis in absence of cofactors. Conditions: read-out: Stability. It is filed as ADME. A digest of the protocol: as §2
A short description of series [13]: Cmax in Sprague-Dawley rat sciatic nerve at 10 mg/kg/day, po administered measured per gm of tissue for 5 days by LC-MS/MS analysis. It is filed as ADME, organism-based. More on the design: dose 10 mg/kg/day, route oral. The essentials: as §1
A short description of series [14]: Cmax in Sprague-Dawley rat at 30 mg/kg, po administered via gavage measured under fasted conditions by LC-MS/MS analysis. Conditions: in vivo. Type of series: ADME, organism-based. Also on record: dose 30 mg/kg, route oral. The essentials: (§3)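 Fasted male Sprague-Dawley rats (280–330 g) received 0.1, 1, 10 or 30 mg/kg by oral gavage in 50 mM HEPES buffered saline, pH 7.4. Blood drawn at 0.25–24 h into heparin/NEM tubes; plasma analyzed by LC-MS/MS. Cmax taken as observed. AUC by linear trapezoidal rule with extrapolation by λz. Cl/F and Vd/F reported. Mean ± S.D., n = 4–9.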

The nature of series [15]: AUC(0 to infinity) in Sprague-Dawley rat at 1 mg/kg, po administered via gavage measured under fasted conditions by LC-MS/MS analysis. It is filed as ADME, organism-based. Conditions: plasma. Also on record: time infinity, dose 1 mg/kg, route oral. A digest of the protocol: as §3
Series [16] in a line: AUC(0 to infinity) in Sprague-Dawley rat at 30 mg/kg, iv administered as bolus injection measured under fasted conditions by LC-MS/MS analysis. More on the design: time infinity, dose 30 mg/kg, route intravenous. It is filed as ADME, organism-based. Conditions: plasma. A digest of the protocol: (§4)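 Male Sprague-Dawley rats (280–330 g), jugular vein cannulated, fasted overnight until 4 h post-dose. Single tail-vein bolus of 0.1, 1, 10 or 30 mg/kg in 50 mM HEPES buffered saline, pH 7.4. Blood drawn 0–24 h into heparin tubes containing NEM. Plasma quantified by LC-MS/MS after NEM derivatization. Noncompartmental analysis: AUClast by linear trapezoidal rule, Cl = dose/AUC0-∞. Mean ± S.D., n = 4–9.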

Series [17] is described as follows: Tmax in Sprague-Dawley rat at 10 mg/kg, po administered via gavage measured under fasted conditions by LC-MS/MS analysis. Type of series: ADME, organism-based. Also on record: dose 10 mg/kg, route oral. Conditions: in vivo. The essentials: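 Jugular-cannulated male Sprague-Dawley rats, 280–330 g, fasted overnight to 4 h post-dose. Single dose in 50 mM HEPES-buffered saline pH 7.4, by oral gavage or as tail-vein i.v. bolus. Blood into heparin/NEM tubes at 0–24 h. Plasma measured by LC-MS/MS; noncompartmental analysis; Tmax observed; Vd = dose/(AUCinf·λz).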

Series [18] can be described thus: AUC(0 to last) in Sprague-Dawley rat at 1 mg/kg, iv administered as bolus injection measured under fasted conditions by LC-MS/MS analysis. It is filed as ADME, organism-based. Conditions: plasma. Also on record: time 0 - last, dose 1 mg/kg, route intravenous. A digest of the protocol:
as §4

The nature of series [19]: AUC(0 to last) in Sprague-Dawley rat at 10 mg/kg, iv administered as bolus injection measured under fasted conditions by LC-MS/MS analysis. More on the design: time 0 - last, dose 10 mg/kg, route intravenous. It is filed as ADME, organism-based. Conditions: plasma. The essentials: as §4
Series [20] relates to Rattus norvegicus. Briefly: Clearance in Sprague-Dawley rat at 10 mg/kg, iv administered as bolus injection measured under fasted conditions by LC-MS/MS analysis. It is filed as ADME, organism-based. Also on record: dose 10 mg/kg, route intravenous. Conditions: in vivo. The essentials: as §4
Series [21] in a line: Apparent volume of distribution in Sprague-Dawley rat at 10 mg/kg, po administered via gavage measured under fasted conditions by LC-MS/MS analysis. It is filed as ADME, organism-based. More on the design: dose 10 mg/kg, route oral. Conditions: in vivo. A digest of the protocol:
as §3

Series [22] in a line: Half life in Sprague-Dawley rat at 0.1 mg/kg, iv administered as bolus injection measured under fasted conditions by LC-MS/MS analysis. Type of series: ADME, organism-based. More on the design: dose 0.1 mg/kg, route intravenous. Conditions: in vivo.

As for `O=C(O)c1cccc(-c2cccc(CCS)c2C(=O)O)c1`, the Tmax in [1] was determined as 0.29 h; in series [17] it was 1.03 h. The area under the curve AUC(0-inf) amounted to 87000 ng·h/mL in series [2], 3210 ng·h/mL in [15] and 204000 ng·h/mL in series [16]. In series [3], this molecule showed a Vd of 19 L/kg. Moreover, the “beta t1/2” value in the series with Rattus norvegicus [4] worked out at 105 h. For the same molecule, the Cmax in series [5] was 453 ng/g; in series [6], 25 ng/g; in series [7], 203 ng/g; in series [8], 6080 ng/mL; in series [13] it was 165 ng/g; in [14], 13000 ng/mL. For the same molecule, in the series with Rattus norvegicus [9], the Time is -1.9 s. The remaining at 1 h, 10 µM in series [10], in series [11] and in series [12] was greater than 90% in each case. For the same molecule, the exposure AUC(0-t) amounted to 12700 ng·h/mL in series [18] and 90200 ng·h/mL in series [19]. The molecule further showed a CL in the series on Rattus norvegicus [20] of 4.5 mL/min/kg. Besides, the Vd/F in series [21] came out at 1.44 L/kg. In series [22], this molecule gave a half-life of 2.3 h.
